Converted amounts (≈) assume the structure as drawn.
What was measured:
[1] = Estimated solubility (buffer pH 7.4); type: ADME; conditions: read-out: S
Summary of the method: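 Solubility was estimated in pH 7.4 phosphate buffer.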

[2] = In vitro for cytotoxicity in MT-4 lymphocytes in the absence of HIV infection; type: cell-based, MT4; conditions: human
Summary of the method: (§1)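 Uninfected MT-4 lymphocytes were cultured with compound. CC50 is the concentration at which 50% of cells remain viable.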

[3] = system: Human immunodeficiency virus 1; assay: Compound was tested in vitro for inhibition of cytopathic effect of HIV-1 3B in MT-4 lymphocytes; type: functional, organism-based
Summary of the method: (§2)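 MT-4 lymphocytes were infected with HIV-1 3B at an MOI of either 0.001 or 0.032 tissue culture infective dose per cell. EC50 is the concentration preventing 50% of viral cytopathic effect, from a single triplicate assay. No effect means no activity up to 100 μM or up to the cytotoxic concentration.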

[4] = biological target: Human immunodeficiency virus type 1 protease (Human immunodeficiency virus 1, UniProt Q72874); assay: Inhibition of purified recombinant HIV-1 protease in a fluorogenic assay
Summary of the method: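 Purified recombinant HIV-1 protease, with cleavage of the fluorogenic substrate DABCYL-[…]-Pro-Ile-Val-Gln-EDANS as read-out. Value is the inhibitor concentration giving 50% inhibition of protease activity.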

[5] = Cmax in plasma after oral dose (10 mg/kg); type: ADME, organism-based; design: dose 10 mg/kg, route oral
Summary of the method: (§3)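 Rats in groups of eight: four dosed 5 mg/kg intravenously, four 10 mg/kg orally. Dosing solutions were 5 mg/mL in 20% ethanol/5% glucose in water with 2 molar equiv HCl (1 equiv HCl or 2 equiv methanesulfonic acid for some). Terminal t1/2 from the IV arm (n = 4). Cmax was the peak plasma level after oral dosing (n = 4). Bioavailability was AUCoral/2 × AUCiv over 0-6 h.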

MT4 [6] = assay: In vitro for cytotoxicity in MT-4 lymphocytes in the absence of HIV infection.; type: functional; conditions: Homo sapiens; summary of the method: as §1
[7] = % bioavailability in rat after oral dose (10 mg/kg) 0 - 6 h.; type: ADME, organism-based; conditions: in vivo; summary of the method: as §3
[8] = t1/2 in rats after IV dose (5 mg/kg); type: ADME, organism-based; conditions: rat, in vivo; summary of the method: as §3
[9] = system: Human immunodeficiency virus 1; assay: In vitro for inhibition of cytopathic effect of HIV-1 3B in MT-4 lymphocytes.; type: functional, organism-based; summary of the method: as §2
MT4 [10] = assay: Compound was tested in vitro for inhibition of cytopathic effect of HIV-1 3B in MT-4 lymphocytes; No effect; type: functional, cell-based, Homo sapiens; summary of the method: as §2
[11] = Cmax in rat plasma after oral dose (10 mg/kg); type: ADME, organism-based; design: dose 10 mg/kg, route oral; summary of the method: as §3

SMILES	solubility [1] [µg/mL]	CC50 [2] [nM]	EC50 [3] [nM]	IC50 [4] [nM]	Cmax [5] [nM]	CC50 (MT4 [6]) [nM]	bioavailability [7] [%]	half-life [8] [h]	EC50 [9] [nM]	EC50 (MT4 [10])	Cmax [11] [nM]
CC(C)[C@H](NS(=O)(=O)CCc1ccccn1)C(=O)N[C@@H](Cc1ccccc1)[C@@H](O)[C@@H](O)[C@H](Cc1ccccc1)NC(=O)[C@H](NS(=O)(=O)CCc1ccccn1)C(C)C	26 (≈ 31.1 µM)	> 100000	2000	< 1							
CC(C)[C@H](NS(=O)(=O)CCc1ccncc1)C(=O)N[C@@H](Cc1ccccc1)[C@H](O)[C@H](O)[C@H](Cc1ccccc1)NC(=O)[C@H](NS(=O)(=O)CCc1ccncc1)C(C)C	55 (≈ 65.7 µM)	> 100000	19000	13							
CC(C)[C@H](NC(=O)OCc1cccnc1)C(=O)N[C@@H](Cc1ccccc1)C(O)[C@H](Cc1ccccc1)NC(=O)[C@H](NC(=O)OCc1cccnc1)C(C)C (stereo partly drawn)	18 (≈ 24.4 µM)			6.8	220	62000	2.1	0.31	6300		
CC(C)[C@H](NC(=O)OCCN1CCOCC1)C(=O)N[C@@H](Cc1ccccc1)[C@@H](O)[C@H](Cc1ccccc1)NC(=O)[C@H](NC(=O)OCc1ccccc1)C(C)C	6.8 (≈ 8.95 µM)	> 100000	6900	9							
CC(C)[C@H](NC(=O)OCc1ccncc1)C(=O)N[C@@H](Cc1ccccc1)[C@@H](O)[C@H](Cc1ccccc1)NC(=O)[C@H](NC(=O)OCc1ccccc1)C(C)C	0.8 (≈ 1.08 µM)	> 100000	10000	7							
CC(C)[C@H](NC(=O)OCCN1CCCC1)C(=O)N[C@@H](Cc1ccccc1)[C@@H](O)[C@H](Cc1ccccc1)NC(=O)[C@H](NC(=O)OCc1ccccc1)C(C)C	19 (≈ 25.5 µM)	21000		14						Not Active	
CC(C)[C@H](NS(=O)(=O)CCc1ccncc1)C(=O)N[C@@H](Cc1ccccc1)[C@@H](O)[C@@H](O)[C@H](Cc1ccccc1)NC(=O)[C@H](NS(=O)(=O)CCc1ccncc1)C(C)C	5.6 (≈ 6.69 µM)	> 100000	17000	5.7							
CC(C)[C@H](NS(=O)(=O)CCc1ccccn1)C(=O)N[C@@H](Cc1ccccc1)[C@H](O)[C@H](O)[C@H](Cc1ccccc1)NC(=O)[C@H](NS(=O)(=O)CCc1ccccn1)C(C)C	0.047 (≈ 0.0561 µM)	> 100000	1800	1.6							
CC(C)[C@H](NC(=O)OCC1CCCN(C)C1)C(=O)N[C@@H](Cc1ccccc1)[C@@H](O)[C@H](Cc1ccccc1)NC(=O)[C@H](NC(=O)OCc1ccccc1)C(C)C (stereo partly drawn)	31 (≈ 40.9 µM)	17000		13						Not Active	
CC(C)[C@H](NC(=O)OCc1ccncc1)C(=O)N[C@@H](Cc1ccccc1)C(O)[C@H](Cc1ccccc1)NC(=O)[C@H](NC(=O)OCc1ccncc1)C(C)C (stereo partly drawn)	7.8 (≈ 10.6 µM)	> 100000	10000	26			0.9	0.57			200
CC(C)[C@H](NC(=O)N(C)Cc1cscn1)C(=O)N[C@@H](Cc1ccccc1)[C@H](O)[C@@H](O)[C@H](Cc1ccccc1)NC(=O)[C@H](NC(=O)N(C)Cc1csc(N)n1)C(C)C	331 (≈ 403 µM)	> 100000	1500	< 1							
CC(C)[C@H](NS(=O)(=O)N(C)Cc1ccccn1)C(=O)N[C@@H](Cc1ccccc1)[C@@H](O)[C@@H](O)[C@H](Cc1ccccc1)NC(=O)[C@H](NS(=O)(=O)N(C)Cc1ccccn1)C(C)C	23 (≈ 26.5 µM)	52000		240						Not Active	
CC(C)[C@H](NC(=O)N1CCN(c2ccccc2)CC1)C(=O)N[C@@H](Cc1ccccc1)[C@@H](O)[C@@H](O)[C@H](Cc1ccccc1)NC(=O)[C@H](NC(=O)N1CCN(c2ccccc2)CC1)C(C)C	1 (≈ 1.14 µM)	18000	1700	1.4							
CC(C)[C@H](NC(=O)N(C)Cc1csc(N)n1)C(=O)N[C@@H](Cc1ccccc1)[C@@H](O)[C@H](O)[C@H](Cc1ccccc1)NC(=O)[C@H](NC(=O)N(C)Cc1csc(N)n1)C(C)C	184 (≈ 220 µM)	> 100000	2300	< 1							
CC(C)[C@H](NS(=O)(=O)CCc1ccncc1)C(=O)N[C@@H](Cc1ccccc1)[C@@H](O)[C@H](O)[C@H](Cc1ccccc1)NC(=O)[C@H](NS(=O)(=O)CCc1ccncc1)C(C)C	32 (≈ 38.2 µM)	> 100000	16000	24							
CC(C)[C@H](NC(=O)N(C)Cc1nccs1)C(=O)N[C@@H](Cc1ccccc1)[C@H](O)[C@@H](O)[C@H](Cc1ccccc1)NC(=O)[C@H](NC(=O)N(C)Cc1csc(N)n1)C(C)C	196 (≈ 238 µM)	> 100000	1600	< 1							
CC(C)[C@H](NC(=O)N(C)Cc1cccnc1)C(=O)N[C@@H](Cc1ccccc1)[C@H](O)[C@H](O)[C@H](Cc1ccccc1)NC(=O)[C@H](NC(=O)N(C)Cc1cccnc1)C(C)C	91 (≈ 114 µM)			< 1	520	> 100000	17	1.3	1400		
CC(C)[C@H](NS(=O)(=O)N(C)Cc1ccccn1)C(=O)N[C@@H](Cc1ccccc1)C(O)[C@H](Cc1ccccc1)NC(=O)[C@H](NS(=O)(=O)N(C)Cc1ccccn1)C(C)C (stereo partly drawn)	11 (≈ 13.1 µM)	32000		1300			21	1.4		Not Active	2100
CC(C)[C@H](NS(=O)(=O)N(C)Cc1ccccn1)C(=O)N[C@@H](Cc1ccccc1)[C@H](O)[C@H](O)[C@H](Cc1ccccc1)NC(=O)[C@H](NS(=O)(=O)N(C)Cc1ccccn1)C(C)C	40 (≈ 46.1 µM)	65000		38			11	1.5	43000		1160
CC(C)[C@H](NS(=O)(=O)N(C)Cc1ccccn1)C(=O)N[C@@H](Cc1ccccc1)[C@@H](O)[C@H](O)[C@H](Cc1ccccc1)NC(=O)[C@H](NS(=O)(=O)N(C)Cc1ccccn1)C(C)C	30 (≈ 34.6 µM)	56000		71						Not Active	
CC(C)[C@H](NC(=O)N1CCN(Cc2ccccc2)CC1)C(=O)N[C@@H](Cc1ccccc1)[C@H](O)[C@H](O)[C@H](Cc1ccccc1)NC(=O)[C@H](NC(=O)N1CCN(Cc2ccccc2)CC1)C(C)C	1.7 (≈ 1.88 µM)	> 100000	9400	9							
CC(C)[C@H](NC(=O)OCCN1CCOCC1)C(=O)N[C@@H](Cc1ccccc1)[C@@H](O)[C@@H](O)[C@H](Cc1ccccc1)NC(=O)[C@H](NC(=O)OCCN1CCOCC1)C(C)C	132 (≈ 162 µM)	> 100000	14000	20							
CC(C)[C@H](NC(=O)N1CCN(C)CC1)C(=O)N[C@@H](Cc1ccccc1)[C@@H](O)[C@H](Cc1ccccc1)NC(=O)[C@H](NC(=O)OCc1ccccc1)C(C)C	141 (≈ 193 µM)	55000		28			13	1.1		Not Active	250
CC(C)[C@H](NC(=O)C1Cc2ccccc2CN1)C(=O)N[C@@H](Cc1ccccc1)C(O)[C@H](Cc1ccccc1)NC(=O)[C@H](NC(=O)C1Cc2ccccc2CN1)C(C)C (stereo partly drawn)		6400		7.1						Not Active	
